Measured values reported in ChEMBL document CHEMBL2390921, “A novel benzazepinone sodium channel blocker with oral efficacy in a rat model of neuropathic pain” (Bioorg Med Chem Lett, 2013).

Experiments:
Rattus norvegicus [1] = experiment: Analgesic activity in rat spinal nerve ligation neuropathic pain model assessed as reversal of allodynia at 10 mg/kg, po measured at 24 hrs relative to control; assay type: functional
How it was run: (§1)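 Rat spinal nerve ligation model. Seven days after surgery, rats received a single oral dose (3, 10 or 30 mg/kg) of test agent or vehicle. Tactile allodynia was scored at 2, 4, 8 and 24 h post-dose with calibrated von Frey filaments using an up-down paradigm. Threshold is the force giving a 50% withdrawal rate. %MPE = (post-compound − post-SNL)/(pre-SNL − post-SNL) × 100, where 100% is full reversal.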

Rattus norvegicus [2] = experiment: Analgesic activity in rat spinal nerve ligation neuropathic pain model assessed as reversal of allodynia at 3 mg/kg, po measured at 24 hrs relative to control; assay type: functional; how it was run: as §1
Rattus norvegicus [3] = experiment: Analgesic activity in rat spinal nerve ligation neuropathic pain model assessed as reversal of allodynia at 30 mg/kg, po measured at 8 hrs relative to control; assay type: functional; how it was run: as §1
Rattus norvegicus [4] = experiment: Analgesic activity in rat spinal nerve ligation neuropathic pain model assessed as reversal of allodynia at 3 mg/kg, po measured at 8 hrs relative to control; assay type: functional; how it was run: as §1
Rattus norvegicus [5] = experiment: Analgesic activity in rat spinal nerve ligation neuropathic pain model assessed as reversal of allodynia at 30 mg/kg, po measured at 4 hrs relative to control; assay type: functional; how it was run: as §1
Rattus norvegicus [6] = experiment: Analgesic activity in rat spinal nerve ligation neuropathic pain model assessed as reversal of allodynia at 30 mg/kg, po measured at 2 hrs relative to control; assay type: functional; how it was run: as §1
[7] = biological target: T1, B1 bradykinin receptor (Homo sapiens) (UniProt P46663); experiment: Binding affinity to BK1 receptor (unknown origin) at 25 uM relative to control
T1 sequence (whole entry): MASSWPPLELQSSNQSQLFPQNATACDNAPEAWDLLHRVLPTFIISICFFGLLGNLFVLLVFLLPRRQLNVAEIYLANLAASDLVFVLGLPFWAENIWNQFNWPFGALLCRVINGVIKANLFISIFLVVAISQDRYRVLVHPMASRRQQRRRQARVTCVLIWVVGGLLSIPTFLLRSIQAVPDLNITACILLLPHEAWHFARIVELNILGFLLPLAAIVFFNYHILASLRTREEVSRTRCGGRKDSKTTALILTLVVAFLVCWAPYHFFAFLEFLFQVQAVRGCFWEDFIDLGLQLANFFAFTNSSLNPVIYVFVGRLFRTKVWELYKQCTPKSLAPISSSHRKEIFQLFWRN

[8] = biological target: Prostaglandin G/H synthase 1 (Homo sapiens) (UniProt P23219); experiment: Binding affinity to COX1 (unknown origin) at 25 uM relative to control
Chain of Prostaglandin G/H synthase 1 (Homo sapiens) (P23219 whole entry): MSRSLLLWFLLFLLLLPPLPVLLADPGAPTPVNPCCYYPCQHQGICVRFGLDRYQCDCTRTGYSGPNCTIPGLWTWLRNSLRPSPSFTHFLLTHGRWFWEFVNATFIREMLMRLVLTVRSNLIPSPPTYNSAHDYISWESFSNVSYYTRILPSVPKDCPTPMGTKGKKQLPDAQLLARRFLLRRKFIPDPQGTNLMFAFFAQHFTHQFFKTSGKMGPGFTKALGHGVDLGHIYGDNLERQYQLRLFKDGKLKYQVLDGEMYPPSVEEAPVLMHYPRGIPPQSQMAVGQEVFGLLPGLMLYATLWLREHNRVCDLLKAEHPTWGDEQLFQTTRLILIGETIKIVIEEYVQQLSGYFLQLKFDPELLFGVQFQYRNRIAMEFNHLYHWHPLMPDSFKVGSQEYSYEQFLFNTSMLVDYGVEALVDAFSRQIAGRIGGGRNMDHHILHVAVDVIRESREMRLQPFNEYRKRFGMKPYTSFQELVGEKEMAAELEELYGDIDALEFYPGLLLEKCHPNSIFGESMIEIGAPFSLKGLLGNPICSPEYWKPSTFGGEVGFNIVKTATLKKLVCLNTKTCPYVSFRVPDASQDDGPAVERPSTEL

[9] = biological target: Sodium channel protein type 9 subunit alpha (Homo sapiens, UniProt Q15858); experiment: Binding affinity to resting state of human NaV1.7 channel by whole-cell patch clamp assay
How it was run: (§2)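 Manual whole-cell voltage clamp measuring block of resting and inactivated channel states at room temperature. Data acquired at 50 kHz, filtered at 10 kHz. Bath: 40 mM NaCl, 120 mM NMDG-Cl, 1 mM KCl, 2.7 mM CaCl2, 0.5 mM MgCl2, 10 mM NMDG-HEPES, pH 7.4.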

[10] = biological target: Sodium channel protein type 10 subunit alpha (Homo sapiens) (UniProt Q9Y5Y9); experiment: Binding affinity to inactivated state of NaV1.8 channel (unknown origin) by whole-cell patch clamp assay; how it was run: as §2
Chain of Sodium channel protein type 10 subunit alpha (Homo sapiens) (Q9Y5Y9 whole entry, looked up): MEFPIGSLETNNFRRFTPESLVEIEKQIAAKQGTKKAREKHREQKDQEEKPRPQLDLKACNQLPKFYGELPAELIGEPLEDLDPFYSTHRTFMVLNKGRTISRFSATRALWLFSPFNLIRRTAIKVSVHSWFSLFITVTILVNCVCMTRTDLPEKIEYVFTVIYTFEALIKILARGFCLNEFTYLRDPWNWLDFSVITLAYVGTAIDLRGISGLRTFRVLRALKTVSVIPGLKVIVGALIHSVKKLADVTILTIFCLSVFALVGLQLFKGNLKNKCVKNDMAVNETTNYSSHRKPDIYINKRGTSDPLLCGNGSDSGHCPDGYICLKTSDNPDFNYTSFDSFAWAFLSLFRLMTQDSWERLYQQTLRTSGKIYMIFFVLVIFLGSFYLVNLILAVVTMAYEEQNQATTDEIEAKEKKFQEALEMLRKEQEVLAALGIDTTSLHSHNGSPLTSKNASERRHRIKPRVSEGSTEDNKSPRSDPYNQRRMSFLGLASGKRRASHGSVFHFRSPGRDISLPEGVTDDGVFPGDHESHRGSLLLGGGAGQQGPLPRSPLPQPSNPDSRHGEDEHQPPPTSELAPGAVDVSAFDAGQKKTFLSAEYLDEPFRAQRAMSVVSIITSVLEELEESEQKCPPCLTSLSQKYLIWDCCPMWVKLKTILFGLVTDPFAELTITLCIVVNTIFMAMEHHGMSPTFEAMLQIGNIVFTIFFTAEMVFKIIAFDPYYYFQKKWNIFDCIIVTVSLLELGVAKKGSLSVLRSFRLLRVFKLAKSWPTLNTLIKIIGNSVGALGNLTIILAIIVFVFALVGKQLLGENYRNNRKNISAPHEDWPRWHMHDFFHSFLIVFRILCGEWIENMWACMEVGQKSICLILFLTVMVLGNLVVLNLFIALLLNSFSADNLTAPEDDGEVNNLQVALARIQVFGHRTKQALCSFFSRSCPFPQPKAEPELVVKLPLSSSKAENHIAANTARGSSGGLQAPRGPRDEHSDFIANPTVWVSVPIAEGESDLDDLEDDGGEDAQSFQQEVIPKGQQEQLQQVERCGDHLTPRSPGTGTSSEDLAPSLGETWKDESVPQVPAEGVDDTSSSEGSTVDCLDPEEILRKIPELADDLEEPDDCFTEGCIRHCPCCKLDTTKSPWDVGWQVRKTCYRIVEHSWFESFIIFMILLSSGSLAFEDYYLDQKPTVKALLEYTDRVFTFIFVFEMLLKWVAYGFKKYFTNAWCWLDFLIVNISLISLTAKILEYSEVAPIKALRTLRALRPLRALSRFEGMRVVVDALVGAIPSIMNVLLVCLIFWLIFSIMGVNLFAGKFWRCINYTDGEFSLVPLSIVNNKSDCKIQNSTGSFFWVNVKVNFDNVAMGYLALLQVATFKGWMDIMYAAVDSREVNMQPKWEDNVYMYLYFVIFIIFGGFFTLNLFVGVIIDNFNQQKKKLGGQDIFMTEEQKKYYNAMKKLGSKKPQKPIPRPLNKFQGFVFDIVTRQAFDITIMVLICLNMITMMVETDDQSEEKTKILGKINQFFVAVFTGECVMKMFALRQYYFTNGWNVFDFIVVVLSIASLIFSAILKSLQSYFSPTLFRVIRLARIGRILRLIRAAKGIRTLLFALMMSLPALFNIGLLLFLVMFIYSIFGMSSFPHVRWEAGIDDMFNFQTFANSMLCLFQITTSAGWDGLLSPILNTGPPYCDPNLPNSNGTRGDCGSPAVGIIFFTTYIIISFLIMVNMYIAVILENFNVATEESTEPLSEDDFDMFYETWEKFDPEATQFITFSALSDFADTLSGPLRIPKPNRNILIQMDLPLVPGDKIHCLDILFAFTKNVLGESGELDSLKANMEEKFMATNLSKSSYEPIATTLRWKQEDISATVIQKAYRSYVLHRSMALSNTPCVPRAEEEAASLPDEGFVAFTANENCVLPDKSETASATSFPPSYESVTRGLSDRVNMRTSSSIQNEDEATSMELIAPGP

[11] = biological target: Sodium channel protein type 8 subunit alpha (Homo sapiens) (UniProt Q9UQD0); experiment: Binding affinity to inactivated state of NaV1.6 channel (unknown origin) by whole-cell patch clamp assay; how it was run: as §2
Chain of Sodium channel protein type 8 subunit alpha (Homo sapiens) (Q9UQD0 whole entry, looked up): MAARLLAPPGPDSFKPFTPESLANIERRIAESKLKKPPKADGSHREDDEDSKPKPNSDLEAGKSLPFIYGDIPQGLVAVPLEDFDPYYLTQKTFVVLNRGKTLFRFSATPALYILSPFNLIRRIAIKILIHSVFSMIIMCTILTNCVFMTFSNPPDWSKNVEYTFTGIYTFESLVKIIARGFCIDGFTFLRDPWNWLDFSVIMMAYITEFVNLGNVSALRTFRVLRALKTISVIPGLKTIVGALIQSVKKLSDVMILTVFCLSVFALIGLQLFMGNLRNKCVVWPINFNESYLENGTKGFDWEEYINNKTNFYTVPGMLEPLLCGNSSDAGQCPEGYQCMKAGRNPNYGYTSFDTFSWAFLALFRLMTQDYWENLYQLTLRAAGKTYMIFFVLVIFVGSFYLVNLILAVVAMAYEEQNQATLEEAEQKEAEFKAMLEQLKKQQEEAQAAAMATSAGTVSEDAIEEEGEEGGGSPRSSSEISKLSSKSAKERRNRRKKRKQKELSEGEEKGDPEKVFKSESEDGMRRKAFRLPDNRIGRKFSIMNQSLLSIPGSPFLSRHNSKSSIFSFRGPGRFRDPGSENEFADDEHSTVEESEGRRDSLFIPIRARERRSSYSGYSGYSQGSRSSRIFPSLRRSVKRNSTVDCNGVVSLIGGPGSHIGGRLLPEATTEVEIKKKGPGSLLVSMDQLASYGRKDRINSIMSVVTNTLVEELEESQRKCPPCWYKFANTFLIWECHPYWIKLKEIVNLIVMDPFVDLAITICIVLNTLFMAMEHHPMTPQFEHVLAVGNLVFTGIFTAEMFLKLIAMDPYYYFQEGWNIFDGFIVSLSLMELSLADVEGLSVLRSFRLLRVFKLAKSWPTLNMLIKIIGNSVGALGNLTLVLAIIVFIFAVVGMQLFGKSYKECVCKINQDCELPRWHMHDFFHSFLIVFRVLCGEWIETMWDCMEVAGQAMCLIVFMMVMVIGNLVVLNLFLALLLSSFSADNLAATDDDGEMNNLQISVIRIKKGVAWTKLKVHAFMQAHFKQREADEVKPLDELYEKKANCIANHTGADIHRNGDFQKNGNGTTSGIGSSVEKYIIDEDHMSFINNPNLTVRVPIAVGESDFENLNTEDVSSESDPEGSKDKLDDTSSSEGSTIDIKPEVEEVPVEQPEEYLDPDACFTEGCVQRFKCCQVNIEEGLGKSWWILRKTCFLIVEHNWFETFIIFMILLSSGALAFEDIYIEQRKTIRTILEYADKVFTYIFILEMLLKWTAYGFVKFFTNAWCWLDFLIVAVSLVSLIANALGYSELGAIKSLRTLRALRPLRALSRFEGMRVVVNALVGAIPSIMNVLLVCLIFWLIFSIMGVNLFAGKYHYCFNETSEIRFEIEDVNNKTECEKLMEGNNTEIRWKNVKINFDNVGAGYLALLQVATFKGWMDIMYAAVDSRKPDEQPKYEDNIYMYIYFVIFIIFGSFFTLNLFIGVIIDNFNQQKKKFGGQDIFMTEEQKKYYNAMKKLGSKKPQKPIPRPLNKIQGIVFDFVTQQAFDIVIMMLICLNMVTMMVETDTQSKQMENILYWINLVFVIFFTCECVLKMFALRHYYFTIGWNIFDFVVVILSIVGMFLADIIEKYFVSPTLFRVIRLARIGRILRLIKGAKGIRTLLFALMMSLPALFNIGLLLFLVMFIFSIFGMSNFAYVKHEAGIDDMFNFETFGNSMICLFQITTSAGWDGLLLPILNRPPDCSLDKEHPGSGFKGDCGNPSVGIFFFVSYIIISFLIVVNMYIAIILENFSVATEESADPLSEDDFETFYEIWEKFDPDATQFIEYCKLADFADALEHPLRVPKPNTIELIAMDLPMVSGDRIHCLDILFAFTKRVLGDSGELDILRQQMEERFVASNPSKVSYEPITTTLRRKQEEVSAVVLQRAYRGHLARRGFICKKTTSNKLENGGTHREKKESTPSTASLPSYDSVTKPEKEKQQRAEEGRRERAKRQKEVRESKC

[12] = Half life in Sprague-Dawley rat at 3 mg/kg, po and 1 mg/kg, iv; assay type: ADME, organism-based; conditions: in vivo
How it was run: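 Fasted male Sprague–Dawley rats (n = 3 per route) were dosed with 1.5 mg/mL solutions in PEG300/water or DMSO/PEG300/water, either 1.0 mg/kg iv via femoral-vein cannula or 3.0 mg/kg by oral gavage. Blood was sampled at 5 min (iv only), 15 and 30 min, and 1, 2, 4, 6 and 8 h. Plasma levels were measured by LC–MS/MS after acetonitrile protein precipitation.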

With `O=C(N[C@H](Cc1ccccc1F)C(=O)N[C@@H]1CCc2c(F)c(F)cc(F)c2N(C2CC2)C1=O)C1CC1C(F)(F)F` (some centres not stated) the Activity (Rattus norvegicus [1]) was 4%, the Activity (Rattus norvegicus [2]) was 1% and the Activity (Rattus norvegicus [3]) was 28%. It also gave an Activity (Rattus norvegicus [4]) of 7%, an Activity (Rattus norvegicus [5]) of 55% and an Activity (Rattus norvegicus [6]) of 62%. For the same molecule, the Activity [7] was less than 50%, the Activity [8] was less than 50% and the K [9] was 24 µM. For the same molecule, the K [10] was 3.02 µM, the K [11] was 3.88 µM and the half-life [12] was 1.9 h.
